Drug metabolism and Retention_time data for four compounds are collected here from ChEMBL document CHEMBL3861962 (Eur J Med Chem, 2016).

In series [1] the target is T1, Cytochrome P450 3A4 (Homo sapiens, UniProt P08684). In words: Drug level assessed as human recombinant CYP3A4-mediated compound formation treated with bosentan at 5 uM in presence of NADPH after 30 mins by LC-MS/MS analysis. It is filed as ADME. Conditions: recombinant enzyme, 0.5 h. In short, it runs like this:
(§1)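 Substrate at 5 μM final in 100 mM potassium phosphate, pH 7.4, incubated with human liver microsomes or baculovirus-expressed recombinant CYP3A4, 2D6 or 2C9. Reaction started with 1 mM NADPH and run 0, 15 and 30 min at 37 °C. Stopped with ice-cold acetonitrile containing labetalol internal standard, then centrifuged. Supernatant analysed by LC-MS/MS on a C18 column at 40 °C. Blank was enzyme without substrate.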

Series [2] in a line: Drug level in human liver microsomes treated with bosentan at 5 uM in presence of NADPH after 30 mins by LC-MS/MS analysis. Conditions: 0.5 h. It is filed as ADME. In short, it runs like this:
as §1

Series [3] is described as follows: Retention time of the compound. It is filed as physicochemical.
Series [4] in a line: Drug level in human liver microsomes treated with 4-(1,1,1,2,3,3,3-Heptafluoropropan-2-yl)-N-(6-(2-hydroxyethoxy)-5-(2-methoxyphenoxy)-2,2'-bipyrimidin-4-yl)benzenesulfonamide at 5 uM in presence of NADPH after 30 mins by LC-MS/MS analysis. Conditions: 0.5 h. It is filed as ADME. In short, it runs like this:
as §1
In general terms: Liver microsomes are vesicles of endoplasmic reticulum, rich in cytochrome P450 enzymes.

Series [5] has as its target T1, Cytochrome P450 3A4. In words: Drug level assessed as human recombinant CYP3A4-mediated compound formation treated with 4-(1,1,1,2,3,3,3-Heptafluoropropan-2-yl)-N-(6-(2-hydroxyethoxy)-5-(2-methoxyphenoxy)-2,2'-bipyrimidin-4-yl)benzenesulfonamide at 5 uM in presence of NADPH after 30 mins by LC-MS/MS analysis. It is filed as ADME. As to conditions: recombinant enzyme, 0.5 h. In short, it runs like this: as §1

In series [6] the target is T1, Cytochrome P450 3A4. In words: Drug level assessed as human recombinant CYP3A4-mediated compound formation treated with 4-(1,1,1,3,3,3-Hexafluoro-2-methoxypropan-2-yl)-N-(6-(2-hydroxyethoxy)-5-(2-methoxyphenoxy)-2,2'-bipyrimidin-4-yl)benzenesulfonamide at 5 uM in presence of NADPH after 30 mins by LC-MS/MS analysis. It is filed as ADME. As to conditions: recombinant enzyme, 0.5 h. In short, it runs like this: as §1

A short description of series [7]: Drug level in human liver microsomes treated with 4-(1,1,1,3,3,3-Hexafluoro-2-methoxypropan-2-yl)-N-(6-(2-hydroxyethoxy)-5-(2-methoxyphenoxy)-2,2'-bipyrimidin-4-yl)benzenesulfonamide at 5 uM in presence of NADPH after 30 mins by LC-MS/MS analysis. It is filed as ADME. Conditions: 0.5 h. An outline of the steps:
as §1

T1 sequence (P08684 whole entry): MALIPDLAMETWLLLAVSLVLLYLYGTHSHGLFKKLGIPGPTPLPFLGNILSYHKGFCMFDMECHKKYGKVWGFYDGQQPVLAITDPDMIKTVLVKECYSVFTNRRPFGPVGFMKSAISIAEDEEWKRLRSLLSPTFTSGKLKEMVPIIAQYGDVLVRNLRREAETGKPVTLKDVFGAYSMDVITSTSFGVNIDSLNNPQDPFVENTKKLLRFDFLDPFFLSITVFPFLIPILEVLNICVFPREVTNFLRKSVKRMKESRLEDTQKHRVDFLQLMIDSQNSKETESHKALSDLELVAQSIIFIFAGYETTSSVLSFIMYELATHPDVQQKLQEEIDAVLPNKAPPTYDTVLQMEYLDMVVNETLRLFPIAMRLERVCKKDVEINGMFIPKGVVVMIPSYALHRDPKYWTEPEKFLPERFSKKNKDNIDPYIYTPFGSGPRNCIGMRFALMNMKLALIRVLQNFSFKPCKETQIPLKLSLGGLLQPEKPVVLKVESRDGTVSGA

Regarding `CC(C)(CO)c1ccc(S(=O)(=O)Nc2nc(-c3ncccn3)nc(OCCO)c2Oc2ccccc2O)cc1`, the Drug metabolism entry (at Cytochrome P450 3A4 [1]; in series [2]) was “Metabolite_Detected” each time. The compound also yielded a Retention_time in series [3] of 4.16 min.

As to `O=S(=O)(Nc1nc(-c2ncccn2)nc(OCCO)c1Oc1ccccc1O)c1ccc(C(F)(C(F)(F)F)C(F)(F)F)cc1`, the Drug metabolism result (in series [4]; on Cytochrome P450 3A4 [5]) was “Metabolite_Detected” each time. The compound further had a Retention_time in series [3] of 5.27 min.

With `COC(c1ccc(S(=O)(=O)Nc2nc(-c3ncccn3)nc(OCCO)c2Oc2ccccc2O)cc1)(C(F)(F)F)C(F)(F)F`, the Drug metabolism entry (at Cytochrome P450 3A4 [6]; in series [7]) was “Metabolite_Detected” each time. The compound also displayed a Retention_time in series [3] of 5.14 min.

With `CCOc1nc(-c2ncccn2)nc(NS(=O)(=O)c2ccc(C(C)(C)C)cc2)c1Oc1ccccc1O`, in series [3], the Retention_time was 5.52 min.
